Data set [1] deals with SRSF protein kinase 1 (Homo sapiens) (UniProt Q96SB4). The data set can be described thus: Binding affinity to wild-type human full length SRPK1 (M1 to S655 residues) expressed in bacterial expression system assessed as remaining unbound target protein level at 1000 nM by Kinomescan method relative to control. The procedure, abridged:
(§1)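 KINOMEscan competition binding profile across a panel of 468 kinases and mutants, with the inhibitor tested at a single concentration of 1 μM. Binding is reported as percent of control, meaning signal relative to a DMSO control.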

Data set [2] has as its target Leukocyte tyrosine kinase receptor (Homo sapiens) (UniProt P29376). The data set can be described thus: Binding affinity to wild-type human partial length LTK (P422 to S744 residues) expressed in bacterial expression system assessed as remaining unbound target protein level at 1000 nM by Kinomescan method relative to control. The procedure, abridged: (§2)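 KINOMEscan binding panel of 468 kinases/mutants. Inhibitor was tested at a single concentration of 1 μM. Binding is reported as percent of control, defined relative to a DMSO control.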

Data set [3] concerns Mast/stem cell growth factor receptor Kit (Homo sapiens), P10721 [V559D,T670I]. The data set can be described thus: Binding affinity to human partial length KIT V559D/T670I double mutant (Y545 to D952 residues) expressed in bacterial expression system assessed as remaining unbound target protein level at 1000 nM by Kinomescan method relative to control. In short, it runs like this:
(§3)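 KINOMEscan competition-binding profiling across the panel of 468 kinases and mutants, with inhibitor tested at 1 μM. Binding is expressed as percent of control, with DMSO as the reference control.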

Data set [4] concerns the target Receptor tyrosine-protein kinase erbB-2 (Homo sapiens) (UniProt P04626). The data set can be described thus: Binding affinity to wild-type human partial length ERBB2 (K646 to V1225 residues) expressed in mammalian expression system assessed as remaining unbound target protein level at 1000 nM by Kinomescan method relative to control.
A short description of data set [5]: Apparent volume of distribution in Sprague-Dawley rat at 3 mg/kg, iv by LC-MS/MS analysis. It counts as ADME, organism-based. The conditions noted are these: in vivo, read-out: Vz. In short, it runs like this:
(§4)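 Non-compartmental PK. Male SD rats 190-210 g, mice and beagle dogs acclimatized one week, fasted 12 h with water, split into iv and po groups (mice 48, rats 6, dogs 6). iv 3/3/2 mg/kg (mice/rats/dogs); po 10/20/10 mg/kg; vehicle DMSO in 5% glucose water. Blood at 2 or 5 to 720 min; plasma protein-precipitated with methanol, caffeine internal standard, LC-MS/MS.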

Data set [6] in a line: AUC (0 to infinity) in Sprague-Dawley rat at 3 mg/kg, iv by LC-MS/MS analysis. Conditions: in vivo. The arrangement: dose 3 mg/kg, time infinity, route intravenous. Format: ADME, organism-based. In short, it runs like this:
as §4

Data set [7] addresses Mitogen-activated protein kinase 9 (Homo sapiens) (UniProt P45984). In words: Binding affinity to wild-type human full length JNK2 (M1 to Q382 residues) expressed in mammalian expression system assessed as remaining unbound target protein level at 1000 nM by Kinomescan method relative to control. In short, it runs like this: as §1
Data set [8] deals with Insulin-like growth factor 1 receptor (Homo sapiens) (UniProt P08069). In words: Binding affinity to wild-type human partial length IGF1R (L972 to D1294 residues) expressed in bacterial expression system assessed as remaining unbound target protein level at 1000 nM by Kinomescan method relative to control.
The target in data set [9] is SRSF protein kinase 2 (Homo sapiens) (UniProt P78362). In words: Binding affinity to wild-type human full length SRPK2 (M1 to S686 residues) expressed in bacterial expression system assessed as remaining unbound target protein level at 1000 nM by Kinomescan method relative to control. The procedure, abridged: (§5)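 Profiled in a KINOMEscan binding panel with the inhibitor at a single concentration of 1 μM. Binding to each kinase was read out as percent of control, relative to a DMSO control. Strong binders were defined as those with a percent control value below 1.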
SRSF protein kinase 2 (Homo sapiens), sequence (P78362 whole entry, looked up, the tested form may be a part): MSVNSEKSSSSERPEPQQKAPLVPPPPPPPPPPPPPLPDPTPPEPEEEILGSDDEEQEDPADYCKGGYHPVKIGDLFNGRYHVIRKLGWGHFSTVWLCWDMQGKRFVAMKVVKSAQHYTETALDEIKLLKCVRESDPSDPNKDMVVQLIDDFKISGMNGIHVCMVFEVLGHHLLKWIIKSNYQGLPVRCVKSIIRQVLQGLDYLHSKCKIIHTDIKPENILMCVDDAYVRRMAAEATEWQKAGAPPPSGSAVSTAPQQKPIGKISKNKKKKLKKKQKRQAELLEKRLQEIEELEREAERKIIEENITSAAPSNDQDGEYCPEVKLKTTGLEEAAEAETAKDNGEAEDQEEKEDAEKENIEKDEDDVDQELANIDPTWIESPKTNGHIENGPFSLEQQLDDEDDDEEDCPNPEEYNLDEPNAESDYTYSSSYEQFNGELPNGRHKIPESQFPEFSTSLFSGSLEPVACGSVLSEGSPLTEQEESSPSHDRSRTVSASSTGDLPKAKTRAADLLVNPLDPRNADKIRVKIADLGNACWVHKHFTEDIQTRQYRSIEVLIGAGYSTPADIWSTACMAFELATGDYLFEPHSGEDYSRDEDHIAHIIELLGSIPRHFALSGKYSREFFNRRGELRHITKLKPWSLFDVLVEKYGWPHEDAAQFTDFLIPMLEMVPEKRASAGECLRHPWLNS

The target of data set [10] is Phosphorylase b kinase gamma catalytic chain, liver/testis isoform (Homo sapiens) (UniProt P15735). In words: Binding affinity to wild-type human partial length PHKG2 (M1 to W300 residues) expressed in bacterial expression system assessed as remaining unbound target protein level at 1000 nM by Kinomescan method relative to control. The procedure, abridged: as §2
Phosphorylase b kinase gamma catalytic chain, liver/testis isoform (Homo sapiens), sequence (P15735 whole entry, the tested form may be a part, canonical isoform): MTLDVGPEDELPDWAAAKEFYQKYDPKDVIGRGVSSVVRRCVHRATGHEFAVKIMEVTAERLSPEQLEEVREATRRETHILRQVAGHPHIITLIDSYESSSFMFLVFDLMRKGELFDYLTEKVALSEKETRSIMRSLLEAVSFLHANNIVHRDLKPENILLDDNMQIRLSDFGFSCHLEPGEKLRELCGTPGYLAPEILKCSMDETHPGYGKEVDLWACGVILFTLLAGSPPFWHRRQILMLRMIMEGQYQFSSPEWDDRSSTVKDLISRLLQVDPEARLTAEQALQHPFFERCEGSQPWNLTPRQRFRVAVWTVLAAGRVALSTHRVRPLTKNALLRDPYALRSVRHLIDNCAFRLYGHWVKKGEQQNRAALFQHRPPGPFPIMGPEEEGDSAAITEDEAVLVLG
A short description of data set [11]: Antiproliferative activity against human MEC1 cells after 72 hrs by Celltiter-Glo assay. It counts as functional. Conditions: MEC1, 72 h. In short, it runs like this: (§6)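 Cells seeded at 3000/well in 96-well plates, exposed to serially diluted compound for 72 h at 37 °C, 5% CO2. Viability read by CellTiter-Glo luminescence and normalized to DMSO control. GI50 derived from curve fit, mean of three independent measurements. Culture media: DMEM/10% FBS for adherent lines; IMDM for MV4-11 and MEC-1/2; RPMI 1640 for suspension lines and CHL.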
(In general: In ATP-based viability assays light output follows the ATP content of the culture.)

The test system of data set [12] is U-937. In words: Antiproliferative activity against human U937 cells after 72 hrs by Celltiter-Glo assay. It counts as functional. The conditions noted are these: U-937, 72 h. In short, it runs like this: as §6
The target in data set [13] is Protein kinase C theta type (Homo sapiens) (UniProt Q04759). The data set can be described thus: Binding affinity to wild-type human partial length PRKCQ (L350 to S706 residues) expressed in bacterial expression system assessed as remaining unbound target protein level at 1000 nM by Kinomescan method relative to control.
For data set [14], the target named is Serine/threonine-protein kinase BRSK1 (Homo sapiens) (UniProt Q8TDC3). The data set can be described thus: Binding affinity to wild-type human partial length BRSK1 (M1 to E754 residues) expressed in bacterial expression system assessed as remaining unbound target protein level at 1000 nM by Kinomescan method relative to control. In short, it runs like this:
as §5

Data set [15] concerns the target Dual specificity protein kinase CLK1 (Homo sapiens) (UniProt P49759). In words: Binding affinity to wild-type human full length CLK1 (M1 to I484 residues) expressed in bacterial expression system assessed as remaining unbound target protein level at 1000 nM by Kinomescan method relative to control. The procedure, abridged: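 KINOMEscan competitive binding profile at 1 μM inhibitor. Remaining target binding reported as percent of DMSO control.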

In data set [16] the test system is Epidermal growth factor receptor (Homo sapiens), P00533 [T790M]. The data set can be described thus: Binding affinity to human partial length EGFR T790M mutant (R669 to G1022 residues) expressed in mammalian expression system assessed as remaining unbound target protein level at 1000 nM by Kinomescan method relative to control. In short, it runs like this: as §3

The target of data set [17] is Cyclin-dependent kinase 13 (Homo sapiens) (UniProt Q14004). In words: Binding affinity to wild-type human partial length CDC2L5 (H675 to S1054 residues) expressed in mammalian expression system assessed as remaining unbound target protein level at 1000 nM by Kinomescan method relative to control. The procedure, abridged: as §1
The target of data set [18] is Ephrin type-A receptor 3 (Homo sapiens) (UniProt P29320). The data set can be described thus: Binding affinity to wild-type human partial length EPHA3 (D604 to K889 residues) expressed in bacterial expression system assessed as remaining unbound target protein level at 1000 nM by Kinomescan method relative to control. In short, it runs like this:
as §2

For data set [19], the target named is Myosin light chain kinase 2, skeletal/cardiac muscle (Homo sapiens) (UniProt Q9H1R3). The data set can be described thus: Binding affinity to wild-type human partial length MYLK2 (D258 to K570 residues) expressed in bacterial expression system assessed as remaining unbound target protein level at 1000 nM by Kinomescan method relative to control. The procedure, abridged: as §2

The target in data set [20] is Macrophage colony-stimulating factor 1 receptor (Homo sapiens) (UniProt P07333). The data set can be described thus: Binding affinity to wild-type human partial length CSF1R (I564 to S939 residues) expressed in bacterial expression system assessed as remaining unbound target protein level at 1000 nM by Kinomescan method relative to control.
Macrophage colony-stimulating factor 1 receptor (Homo sapiens), sequence (P07333 whole entry, the tested form may be a part): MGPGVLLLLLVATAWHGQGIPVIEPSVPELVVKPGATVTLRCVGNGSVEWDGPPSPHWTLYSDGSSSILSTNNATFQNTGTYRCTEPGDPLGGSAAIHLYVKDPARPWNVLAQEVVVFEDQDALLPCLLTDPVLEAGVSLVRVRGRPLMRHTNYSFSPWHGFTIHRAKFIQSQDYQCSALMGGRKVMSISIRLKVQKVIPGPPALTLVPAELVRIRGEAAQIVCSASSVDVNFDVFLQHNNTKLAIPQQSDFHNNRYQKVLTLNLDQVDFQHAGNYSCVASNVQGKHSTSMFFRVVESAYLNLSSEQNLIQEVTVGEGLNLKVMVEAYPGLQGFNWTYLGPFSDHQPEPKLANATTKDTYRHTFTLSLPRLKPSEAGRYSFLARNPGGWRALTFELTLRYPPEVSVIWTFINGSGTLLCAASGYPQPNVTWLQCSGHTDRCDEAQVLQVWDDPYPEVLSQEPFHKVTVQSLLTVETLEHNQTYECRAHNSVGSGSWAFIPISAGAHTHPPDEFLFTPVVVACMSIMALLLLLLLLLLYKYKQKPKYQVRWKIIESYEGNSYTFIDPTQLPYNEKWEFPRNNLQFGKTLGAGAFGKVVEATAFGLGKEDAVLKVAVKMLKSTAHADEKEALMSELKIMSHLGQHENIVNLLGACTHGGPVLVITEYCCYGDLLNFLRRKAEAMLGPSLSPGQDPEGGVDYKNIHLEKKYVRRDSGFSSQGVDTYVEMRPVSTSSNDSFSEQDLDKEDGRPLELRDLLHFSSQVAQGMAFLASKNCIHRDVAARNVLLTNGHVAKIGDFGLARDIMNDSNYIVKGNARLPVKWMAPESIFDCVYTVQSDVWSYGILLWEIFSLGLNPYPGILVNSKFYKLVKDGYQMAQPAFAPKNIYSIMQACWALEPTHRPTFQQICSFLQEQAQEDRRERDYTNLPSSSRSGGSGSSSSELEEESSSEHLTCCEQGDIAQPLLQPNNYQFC

Serine/threonine-protein kinase BRSK1 (Homo sapiens), sequence (Q8TDC3 whole entry, the tested form may be a part): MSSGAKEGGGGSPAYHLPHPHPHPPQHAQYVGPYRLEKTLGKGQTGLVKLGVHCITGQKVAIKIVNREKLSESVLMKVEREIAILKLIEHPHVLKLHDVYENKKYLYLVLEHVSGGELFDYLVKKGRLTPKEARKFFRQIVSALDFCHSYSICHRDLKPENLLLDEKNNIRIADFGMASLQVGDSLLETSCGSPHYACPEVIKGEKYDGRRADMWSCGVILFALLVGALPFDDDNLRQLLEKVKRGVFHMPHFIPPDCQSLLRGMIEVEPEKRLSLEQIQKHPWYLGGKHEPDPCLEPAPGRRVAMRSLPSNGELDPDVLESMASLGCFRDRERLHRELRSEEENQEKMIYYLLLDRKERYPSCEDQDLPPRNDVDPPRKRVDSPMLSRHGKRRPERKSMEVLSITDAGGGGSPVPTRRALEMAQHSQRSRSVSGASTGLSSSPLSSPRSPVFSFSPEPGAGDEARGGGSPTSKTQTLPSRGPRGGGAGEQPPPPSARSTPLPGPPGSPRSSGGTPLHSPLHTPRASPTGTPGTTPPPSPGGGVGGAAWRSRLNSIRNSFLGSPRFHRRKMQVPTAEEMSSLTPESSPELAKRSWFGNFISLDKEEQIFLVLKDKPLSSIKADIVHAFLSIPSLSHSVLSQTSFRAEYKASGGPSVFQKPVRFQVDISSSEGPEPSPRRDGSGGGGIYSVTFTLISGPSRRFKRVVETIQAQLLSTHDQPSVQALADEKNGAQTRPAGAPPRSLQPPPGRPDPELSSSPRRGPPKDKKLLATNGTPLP
Dual specificity protein kinase CLK1 (Homo sapiens), sequence (P49759 whole entry, looked up, the tested form may be a part): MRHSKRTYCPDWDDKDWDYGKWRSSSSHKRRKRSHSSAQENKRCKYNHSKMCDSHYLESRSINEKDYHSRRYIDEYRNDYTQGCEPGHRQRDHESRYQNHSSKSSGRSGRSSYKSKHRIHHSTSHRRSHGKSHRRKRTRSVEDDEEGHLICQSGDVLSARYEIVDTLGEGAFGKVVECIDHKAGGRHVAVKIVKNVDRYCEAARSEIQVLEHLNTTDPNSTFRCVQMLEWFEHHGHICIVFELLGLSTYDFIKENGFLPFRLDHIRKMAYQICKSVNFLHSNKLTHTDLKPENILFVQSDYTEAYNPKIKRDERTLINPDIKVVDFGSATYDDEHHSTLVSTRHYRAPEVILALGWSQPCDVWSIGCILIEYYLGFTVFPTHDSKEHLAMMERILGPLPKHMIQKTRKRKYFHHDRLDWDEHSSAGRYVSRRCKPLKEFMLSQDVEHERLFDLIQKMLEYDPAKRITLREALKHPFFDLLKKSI
Mitogen-activated protein kinase 9 (Homo sapiens), sequence (P45984 whole entry, looked up, the tested form may be a part): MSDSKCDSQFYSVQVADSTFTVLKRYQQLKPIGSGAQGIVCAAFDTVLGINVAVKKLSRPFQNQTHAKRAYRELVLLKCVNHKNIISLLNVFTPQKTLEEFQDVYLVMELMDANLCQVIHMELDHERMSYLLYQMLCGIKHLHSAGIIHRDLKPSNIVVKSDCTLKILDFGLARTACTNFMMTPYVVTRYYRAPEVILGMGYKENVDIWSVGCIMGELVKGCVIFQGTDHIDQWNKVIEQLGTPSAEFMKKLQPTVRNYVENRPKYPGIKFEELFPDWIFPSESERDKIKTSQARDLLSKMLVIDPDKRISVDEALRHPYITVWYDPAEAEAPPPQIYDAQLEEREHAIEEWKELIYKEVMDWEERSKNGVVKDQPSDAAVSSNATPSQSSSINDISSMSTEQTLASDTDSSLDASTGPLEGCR
Receptor tyrosine-protein kinase erbB-2 (Homo sapiens), sequence (P04626 whole entry, the tested form may be a part): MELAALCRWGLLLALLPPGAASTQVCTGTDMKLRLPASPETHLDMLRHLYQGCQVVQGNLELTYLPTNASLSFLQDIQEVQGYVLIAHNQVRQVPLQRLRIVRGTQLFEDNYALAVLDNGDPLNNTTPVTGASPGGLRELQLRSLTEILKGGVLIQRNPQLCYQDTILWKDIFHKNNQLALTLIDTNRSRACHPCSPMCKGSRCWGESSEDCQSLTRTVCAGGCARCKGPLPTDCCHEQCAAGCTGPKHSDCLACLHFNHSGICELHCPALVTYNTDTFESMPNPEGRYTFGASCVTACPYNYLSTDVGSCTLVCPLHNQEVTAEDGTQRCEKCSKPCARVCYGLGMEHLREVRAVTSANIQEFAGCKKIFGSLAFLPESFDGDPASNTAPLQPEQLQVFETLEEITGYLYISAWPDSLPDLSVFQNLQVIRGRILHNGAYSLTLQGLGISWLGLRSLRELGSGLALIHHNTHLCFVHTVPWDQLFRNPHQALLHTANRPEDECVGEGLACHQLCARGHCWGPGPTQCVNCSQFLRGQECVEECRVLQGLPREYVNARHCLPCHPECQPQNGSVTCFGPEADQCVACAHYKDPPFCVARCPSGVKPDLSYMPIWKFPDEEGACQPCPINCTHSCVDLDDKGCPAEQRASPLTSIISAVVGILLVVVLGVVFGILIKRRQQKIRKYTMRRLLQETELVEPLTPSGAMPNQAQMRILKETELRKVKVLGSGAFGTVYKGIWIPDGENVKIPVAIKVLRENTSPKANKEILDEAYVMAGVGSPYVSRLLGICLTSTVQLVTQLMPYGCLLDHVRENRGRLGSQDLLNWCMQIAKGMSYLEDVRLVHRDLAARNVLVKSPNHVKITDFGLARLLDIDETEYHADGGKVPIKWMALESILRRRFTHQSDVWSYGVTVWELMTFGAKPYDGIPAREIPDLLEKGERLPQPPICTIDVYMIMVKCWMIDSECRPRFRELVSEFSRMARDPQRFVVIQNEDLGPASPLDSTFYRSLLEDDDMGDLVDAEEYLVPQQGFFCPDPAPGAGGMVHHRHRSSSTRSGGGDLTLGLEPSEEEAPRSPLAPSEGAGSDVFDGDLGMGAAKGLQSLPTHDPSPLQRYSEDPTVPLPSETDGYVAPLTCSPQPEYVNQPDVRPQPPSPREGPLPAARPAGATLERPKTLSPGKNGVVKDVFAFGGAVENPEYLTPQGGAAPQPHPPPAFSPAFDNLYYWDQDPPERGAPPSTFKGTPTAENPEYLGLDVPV

A word on the AUC(0-inf): it is the area under the concentration-time curve extrapolated to infinity. Higher therefore signals high exposure. In general, GI50 refers to the concentration that inhibits growth by half. Read a low GI50 as more potent growth inhibition. Regarding `COCCN[C@H]1CC[C@H](Nc2cc(-c3csc(NCC4(C#N)CCOCC4)n3)c(Cl)cn2)CC1`, the Activity in data set [1] came out at 66%; in data set [2], 95%; in data set [3], 89%; in data set [4], 97%; in [7] it was 8.2%; in data set [8], 92%. Besides, the Activity in [9] was found to be 100%; in data set [10] it was 99%; in [13], 100%; in data set [14], 85%; in data set [15], 18%; in data set [16], 100%. The Activity in [17] was found to be 13%; in [18], 94%; in [19] it was 93%; in data set [20], 87%. In addition, in [5], the Vd came to 44.5 L/kg. In [6], this compound displayed an AUC(0-inf) of 662 ng·h/mL. Besides, the GI50 in data set [11] was 11 to 37 nM; in data set [12] it was 2 nM.

Source of the values: ChEMBL document CHEMBL4261600 (Eur J Med Chem, 2018).
